# According to publication PMC3502072 (Molecular cancer therapeutics, 2012):
# “Also recorded” adds a separate entry of the source.
# Assays:
# [1] = tested on: MM cells (RPMI-8226, NCI-H929, U266B1, MM.1S); experiment: CellTiter-Glo cell viability, multiple myeloma cell lines; format: cell-based, human; conditions: 24 h; for Concentrations that significantly reduced MM cell viability: RPMI-8226 cells
# RPMI-8226/NIH-3T3 tumors = experiment: RPMI-8226-GFP/NIH-3T3 co-injection xenograft model
# [2] = tested on: NCI-H929 subcutaneous xenografted tumors; experiment: MM subcutaneous plasmacytoma model; format: in vivo, hairless SCID mice; conditions: for Tumor growth delay relative to vehicle-treated controls: 5 mg/kg
# [3] = Pilot toxicity study, body condition scoring; format: in vivo, mice
# Procedure, shortened: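 Pilot tolerability study in a small cohort of mice. Doses were chosen from a range based on NCI DTP toxicity data. A single dose was given, and toxicity was assessed qualitatively by body condition scoring.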
# [4] = tested on: NCI-H929 and CD138+ MM patient bone marrow cells; experiment: Cell viability, SLM6 with bortezomib; format: cell-based, human; conditions: single agents
# CDK7 = experiment: RNA polymerase II Ser5 phosphorylation; format: cell-based, human; conditions: NCI-H929 cells, 2 hours
# CDK1/cyclin B = CDK1/cyclin B (Homo sapiens, UniProt P06493); experiment: HotSpot in vitro kinase assay CDK1/cyclin B; format: biochemical; conditions: read-out: IC50 CDK1/cyclin B
# CDK7/cyclin H = CDK7/cyclin H (Homo sapiens, UniProt P50613); experiment: HotSpot in vitro kinase assay CDK7/cyclin H; format: biochemical; conditions: read-out: IC50 CDK7/cyclin H
# [5] = tested on: cyclin D1, c-Maf, c-Myc, L-Myc; experiment: Expression of MM oncogenes, Western blot and RT-PCR; format: cell-based, human; conditions: 250 nM
# CDK2/cyclin A = CDK2/cyclin A (Homo sapiens, UniProt P24941); conditions: read-out: IC50 CDK2/cyclin A
# PKC [6] = experiment: Phorbol ester-induced PKC and ERK phosphorylation in MM cells; format: cell-based, human; conditions: MM cells stimulated with phorbol-12-myristate-13-acetate
# [7] = Serum biochemistry and complete blood count in immunocompetent mice; format: in vivo; conditions: C57BL/6 mice
# CDK9/cyclin K = CDK9/cyclin K (Homo sapiens, UniProt P50750); conditions: read-out: IC50 CDK9/cyclin K kinase activity
# CDK9/cyclin T1 = CDK9/cyclin T1 (Homo sapiens, UniProt P50750); conditions: read-out: IC50 CDK9/cyclin T1 kinase activity
# CDK9 [8] = experiment: CDK9 signaling, Western blots in MM cells; format: cell-based, human; conditions: NCI-H929 cells, 2 hours
# CDK4/cyclin D1 = CDK4/cyclin D1 (Homo sapiens, UniProt P11802); experiment: HotSpot in vitro kinase assay CDK4/cyclin D1; format: biochemical; conditions: read-out: IC50 CDK4/cyclin D1
# CDK9 [9] = molecular target: CDK9 (Homo sapiens, UniProt P50750); conditions: cited from earlier work
# PKC [10] = conditions: cited from earlier work
# [11] = tested on: H460, A172, HT29, HepG2, hFOB and MRC-5 cells; format: cell-based, human; conditions: 500 nM, 16 hours
# [12] = tested on: primary CD138-positive plasma cells from MM patient bone marrow biopsies; experiment: Cell viability of primary MM patient plasma cells; format: cell-based, human; conditions: 24 h; cells from 2 patients
# Procedure, shortened: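 Bone marrow aspirates from MM patients were separated on Ficoll-Paque. CD138+ plasma cells were isolated with magnetic anti-CD138 beads, and purity was checked by FACS. Cells were cultured in RPMI 1640 with 10% FBS and gentamycin at 37°C and 5% CO2, then treated with the test compound at a range of concentrations for 24 h. Viability was read by CellTiter-Glo luminescence; mean ± S.E (n=3).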
# RPMI-8226 cells = experiment: Apoptosis, cleaved caspase-3 flow cytometry in MM cells; format: cell-based, human; conditions: 16 hours
# [13] = tested on: human cell lines derived from multiple tumor types; experiment: CellTiter-Glo cell viability, panel of tumor cell lines; format: cell-based
# [14] = cited from earlier work
# Chain of CDK4/cyclin D1 (P11802 whole entry): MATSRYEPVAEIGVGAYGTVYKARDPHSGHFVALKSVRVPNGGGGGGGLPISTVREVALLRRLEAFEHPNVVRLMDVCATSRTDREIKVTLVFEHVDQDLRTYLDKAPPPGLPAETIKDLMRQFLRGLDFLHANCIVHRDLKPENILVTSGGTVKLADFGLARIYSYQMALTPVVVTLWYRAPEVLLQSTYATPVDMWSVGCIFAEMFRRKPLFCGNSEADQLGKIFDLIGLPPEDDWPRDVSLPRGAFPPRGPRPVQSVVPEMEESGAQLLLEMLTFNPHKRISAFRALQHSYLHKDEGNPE
# Chain of CDK4/cyclin D1 (P24385 whole entry partner): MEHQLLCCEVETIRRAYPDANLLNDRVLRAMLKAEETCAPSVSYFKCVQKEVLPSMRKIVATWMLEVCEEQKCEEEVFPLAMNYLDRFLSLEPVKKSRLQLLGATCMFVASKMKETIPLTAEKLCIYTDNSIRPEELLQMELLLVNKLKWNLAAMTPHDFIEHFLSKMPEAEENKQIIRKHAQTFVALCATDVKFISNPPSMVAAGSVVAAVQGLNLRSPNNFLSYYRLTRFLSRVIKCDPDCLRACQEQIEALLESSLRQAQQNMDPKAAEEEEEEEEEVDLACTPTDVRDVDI
# Chain of CDK1/cyclin B (P06493 whole entry): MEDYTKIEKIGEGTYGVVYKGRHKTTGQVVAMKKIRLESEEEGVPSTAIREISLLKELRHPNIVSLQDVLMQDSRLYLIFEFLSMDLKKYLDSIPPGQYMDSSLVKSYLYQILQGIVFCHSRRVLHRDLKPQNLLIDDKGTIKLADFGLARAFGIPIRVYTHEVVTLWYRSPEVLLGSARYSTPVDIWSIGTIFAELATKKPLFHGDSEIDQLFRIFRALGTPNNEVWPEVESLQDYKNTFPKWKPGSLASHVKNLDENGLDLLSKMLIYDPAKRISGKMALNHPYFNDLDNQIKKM
# Chain of CDK1/cyclin B (P14635 whole entry partner): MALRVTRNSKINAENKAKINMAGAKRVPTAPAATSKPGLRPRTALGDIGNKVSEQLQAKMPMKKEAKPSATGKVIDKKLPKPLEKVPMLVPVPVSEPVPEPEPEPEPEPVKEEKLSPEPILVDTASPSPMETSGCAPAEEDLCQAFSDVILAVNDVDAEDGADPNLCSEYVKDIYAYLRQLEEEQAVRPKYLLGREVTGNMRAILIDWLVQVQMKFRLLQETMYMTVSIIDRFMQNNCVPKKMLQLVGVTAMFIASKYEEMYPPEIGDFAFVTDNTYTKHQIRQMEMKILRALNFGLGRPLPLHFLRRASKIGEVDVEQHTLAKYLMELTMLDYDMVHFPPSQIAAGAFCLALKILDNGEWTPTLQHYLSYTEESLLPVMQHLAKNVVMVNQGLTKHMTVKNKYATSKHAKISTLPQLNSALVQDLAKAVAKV
# Chain of CDK9/cyclin K (P50750 whole entry): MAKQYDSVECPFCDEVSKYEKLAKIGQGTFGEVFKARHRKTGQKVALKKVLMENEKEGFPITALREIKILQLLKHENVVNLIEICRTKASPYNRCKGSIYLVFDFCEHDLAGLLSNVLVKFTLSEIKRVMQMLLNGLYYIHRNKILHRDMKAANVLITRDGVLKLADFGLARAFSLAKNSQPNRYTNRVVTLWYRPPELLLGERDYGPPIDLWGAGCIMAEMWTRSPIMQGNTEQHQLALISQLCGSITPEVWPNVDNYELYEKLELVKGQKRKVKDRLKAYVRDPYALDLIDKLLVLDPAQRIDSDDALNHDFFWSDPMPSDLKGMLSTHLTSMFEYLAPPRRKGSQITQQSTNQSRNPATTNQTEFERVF
# Chain of CDK9/cyclin K (O75909 whole entry partner): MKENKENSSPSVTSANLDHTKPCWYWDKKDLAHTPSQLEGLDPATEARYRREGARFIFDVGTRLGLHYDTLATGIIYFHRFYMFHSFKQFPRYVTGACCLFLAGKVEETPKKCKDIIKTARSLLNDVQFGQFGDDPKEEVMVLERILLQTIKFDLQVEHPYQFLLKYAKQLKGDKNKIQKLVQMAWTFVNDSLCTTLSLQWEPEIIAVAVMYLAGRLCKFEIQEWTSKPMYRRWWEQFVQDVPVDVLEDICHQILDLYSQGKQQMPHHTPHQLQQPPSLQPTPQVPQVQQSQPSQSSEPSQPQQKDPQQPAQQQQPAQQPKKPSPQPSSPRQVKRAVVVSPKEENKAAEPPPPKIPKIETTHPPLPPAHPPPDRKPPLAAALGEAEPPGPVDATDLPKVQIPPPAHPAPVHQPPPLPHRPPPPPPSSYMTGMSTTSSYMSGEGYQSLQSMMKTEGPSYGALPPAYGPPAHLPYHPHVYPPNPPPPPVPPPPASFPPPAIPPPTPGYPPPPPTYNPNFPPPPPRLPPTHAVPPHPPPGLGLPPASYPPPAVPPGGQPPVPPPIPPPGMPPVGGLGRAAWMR
# Chain of CDK9/cyclin T1 (P50750 whole entry): as the sequence (P50750 whole entry) above
# Chain of CDK9/cyclin T1 (O60563 whole entry partner): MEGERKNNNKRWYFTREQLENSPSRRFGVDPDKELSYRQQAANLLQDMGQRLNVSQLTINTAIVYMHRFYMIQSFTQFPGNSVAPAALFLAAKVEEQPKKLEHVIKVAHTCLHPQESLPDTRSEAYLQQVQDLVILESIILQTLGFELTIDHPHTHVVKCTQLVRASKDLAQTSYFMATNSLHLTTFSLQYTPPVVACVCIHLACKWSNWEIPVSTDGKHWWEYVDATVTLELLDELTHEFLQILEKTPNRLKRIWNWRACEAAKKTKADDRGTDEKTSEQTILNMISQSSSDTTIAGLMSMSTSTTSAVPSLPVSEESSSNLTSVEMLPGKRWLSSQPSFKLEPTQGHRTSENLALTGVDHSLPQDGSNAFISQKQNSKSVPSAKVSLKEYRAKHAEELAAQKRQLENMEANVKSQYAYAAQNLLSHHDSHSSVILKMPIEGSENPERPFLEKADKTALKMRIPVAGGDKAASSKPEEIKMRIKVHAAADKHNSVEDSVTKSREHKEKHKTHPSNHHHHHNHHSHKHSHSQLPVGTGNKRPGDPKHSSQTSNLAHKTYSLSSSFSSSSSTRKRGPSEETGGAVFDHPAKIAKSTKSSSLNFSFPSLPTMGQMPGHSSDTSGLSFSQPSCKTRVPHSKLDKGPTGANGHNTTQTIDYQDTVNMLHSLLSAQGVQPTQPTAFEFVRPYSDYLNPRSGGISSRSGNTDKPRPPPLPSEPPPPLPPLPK
# Chain of CDK9 (Homo sapiens, UniProt P50750) (P50750 whole entry): as the sequence (P50750 whole entry) above
# Chain of CDK9 (Homo sapiens, UniProt P50750) (O60563 whole entry partner): as the sequence (O60563 whole entry partner) above
# Chain of CDK7/cyclin H (P50613 whole entry): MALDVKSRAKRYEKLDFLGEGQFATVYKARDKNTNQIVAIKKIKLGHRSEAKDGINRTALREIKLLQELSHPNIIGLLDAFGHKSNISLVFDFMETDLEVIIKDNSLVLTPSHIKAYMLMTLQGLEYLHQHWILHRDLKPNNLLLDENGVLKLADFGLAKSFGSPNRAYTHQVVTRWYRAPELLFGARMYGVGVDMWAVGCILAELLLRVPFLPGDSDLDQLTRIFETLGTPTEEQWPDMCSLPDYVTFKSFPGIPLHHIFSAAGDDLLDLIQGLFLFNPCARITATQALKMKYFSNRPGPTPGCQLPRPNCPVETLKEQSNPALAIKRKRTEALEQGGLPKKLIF
# Chain of CDK7/cyclin H (P51946 whole entry partner): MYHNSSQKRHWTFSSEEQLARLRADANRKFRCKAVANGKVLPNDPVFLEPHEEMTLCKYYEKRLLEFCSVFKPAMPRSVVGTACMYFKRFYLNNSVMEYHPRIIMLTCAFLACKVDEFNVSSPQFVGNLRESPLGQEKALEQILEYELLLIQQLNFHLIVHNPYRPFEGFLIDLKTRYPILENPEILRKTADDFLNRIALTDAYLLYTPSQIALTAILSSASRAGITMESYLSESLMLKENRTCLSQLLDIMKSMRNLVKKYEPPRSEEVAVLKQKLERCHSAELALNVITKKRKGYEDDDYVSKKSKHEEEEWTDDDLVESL
# Chain of CDK7/cyclin H (P51948 whole entry partner): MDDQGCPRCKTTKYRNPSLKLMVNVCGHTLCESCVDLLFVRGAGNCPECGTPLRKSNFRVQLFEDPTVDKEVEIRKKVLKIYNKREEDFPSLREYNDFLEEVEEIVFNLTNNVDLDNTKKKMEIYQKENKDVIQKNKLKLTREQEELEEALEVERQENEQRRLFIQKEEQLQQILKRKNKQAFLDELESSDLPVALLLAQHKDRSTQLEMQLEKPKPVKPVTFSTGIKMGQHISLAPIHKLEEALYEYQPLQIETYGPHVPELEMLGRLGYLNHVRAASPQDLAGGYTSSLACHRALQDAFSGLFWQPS
structure (smiles),measurement,setting,value
"[Cl-].[Li+] [LiCl, lithium chloride]",Effect on MM cell viability,[1],neither LiCl nor purvalanol A reduced MM cell viability; also recorded: relatively insensitive
"CN1CC[C@H](c2c(O)cc(O)c3c(=O)cc(-c4ccccc4Cl)oc23)[C@H](O)C1 [flavopiridol, reference compound]",Anti-MM activity in vivo,"RPMI-8226/NIH-3T3 tumors; 5.0 mg/kg, weekly i.p.",no anti-MM activity
same,Effect on MM cell viability,[1],able to reduce the viability of MM cells
Nc1nc(Cl)nc2c1ncn2[C@H]1C[C@H](O)[C@@H](CO)O1 [cladribine],Effect on MM cell viability,[1],relatively insensitive
O=C1Cc2c([nH]c3ccc([N+](=O)[O-])cc23)-c2ccccc2N1 [alsterpaullone],Effect on MM cell viability,[1],micromolar concentrations of alsterpaullone) were able to reduce the viability of MM cells
N=C(N)c1cn(C2OC(CO)C(O)C2O)c2ncnc(N)c12 (stereo not drawn) [SLM7],Tumor growth delay relative to vehicle-treated controls,[2]; weekly i.p.,7 days
same,Toxicity by body condition scoring,[3]; single dose of 5 mg/kg,no overt toxicity
same,Concentrations that significantly reduced MM cell viability,[1],less than 250 nM
Cl.NNc1c(C(N)=O)c2c(N)ncnc2n1C1OC(CO)C(O)C1O (stereo not drawn) [SLM3 HCl],Effect on the growth of MM tumors,"[2]; 25 mg/kg, weekly i.p.",no effect
same,Toxicity by body condition scoring,[3]; single dose of 25 mg/kg,no overt toxicity
CC[C@H](CO)Nc1nc(NCc2ccccc2)c2ncn(C(C)C)c2n1 [roscovitine],Effect on MM cell viability,[1],relatively insensitive
"CC(C)C[C@H](NC(=O)[C@H](Cc1ccccc1)NC(=O)c1cnccn1)B(O)O [bortezomib, reference compound]",Sensitivity of MM cell lines and primary patient plasma cells to single agent,[4],sensitive
O=C1NC(=NCc2cccs2)S/C1=C\c1ccc2ncccc2c1 [RO3306],Effect on MM cell viability,[1],relatively insensitive
N/N=C(\N)c1cn(C2OC(CO)C(O)C2O)c2ncnc(N)c12 (stereo not drawn) [SLM6],Phosphorylation of RNA polymerase II at Ser5,CDK7,no effect
same,Apoptotic markers in tumors (immunohistochemistry),"[2]; 1 mg/kg i.p., 48 hours",regions of intense cleaved caspase-3 and cleaved caspase-8 immunostaining
same,Duration of sustained anti-tumor activity,"[2]; 1 mg/kg i.p., single dose on day 1",5 weeks
same,Toxicity by body condition scoring,[3]; single dose of 1 mg/kg,no overt toxicity
same,IC50,CDK1/cyclin B,< 300 nM
same,IC50,CDK7/cyclin H,> 10000 nM
same,c-Myc and cyclin D1 mRNA transcripts (RT-PCR),"[5]; 6 hours, RPMI-8226 and U266B1 cells",decreased c-Myc and cyclin D1 mRNA transcripts
same,Oncogene protein expression (Western blot),"[5]; time course, U266B1, RPMI-8226, NCI-H929 cells","repressed the expression of cyclin D1 in U266B1 cells and c-Maf expression in RPMI-8226 cells; also recorded: repressed c-Myc protein levels in RPMI-8226 and NCI-H929 cells, and suppressed L-Myc expression in U266B1 cells"
same,IC50,CDK2/cyclin A,< 300 nM
same,Size of MM tumors relative to vehicle-treated controls,"RPMI-8226/NIH-3T3 tumors; 0.5 mg/kg, weekly i.p.",significantly reduced the size of MM tumors
same,Time to evident anti-MM effects after first treatment,"RPMI-8226/NIH-3T3 tumors; 0.5 mg/kg, weekly i.p.",≤ 7 days
same,Mouse body weight or body condition scoring,"RPMI-8226/NIH-3T3 tumors; repeated dosing, 0.5 mg/kg weekly i.p.",no effect
same,Phorbol ester-induced PKC or ERK phosphorylation,PKC [6],no effect
same,"Effects on normal hematopoiesis, complete blood count with differential",[7],no effects on normal hematopoiesis in vivo other than modest thrombocytopenia
same,Systemic toxicity by serum biochemistry,[7],no signs of systemic toxicity
same,Sensitivity of MM cell lines and primary patient plasma cells to single agent,[4],sensitive
same,IC50,CDK9/cyclin K,280 nM
same,IC50,CDK9/cyclin T1,133 nM
same,Lowest concentration inhibiting phosphorylation of RNA polymerase II at Ser2,CDK9 [8],250 nM
same,Phosphorylation of CDK9 at Thr186,CDK9 [8],inhibited phosphorylation of CDK9 at Thr186
same,Effect on MM cell viability,[1],able to reduce the viability of MM cells
same,Concentrations that significantly reduced MM cell viability,[1],less than 250 nM
same,IC50,CDK4/cyclin D1,> 10000 nM
O=c1[nH]cc(F)c(=O)[nH]1 [5′-fluorouracil],Effect on MM cell viability,[1],relatively insensitive
NNc1c(C(N)=O)c2c(N)ncnc2n1[C@@H]1O[C@H](CO)[C@@H](O)[C@H]1O [SLM3],Activity against CDK9 in vitro,CDK9 [9],modest activity
same,Activity against PKC in vitro,PKC [10],modest activity
same,Apoptosis (active caspase-3 positive cells),[11],negligible levels of apoptosis
same,Activity on cell viability of primary plasma cells,[12],confirmed this activity
same,Effect on MM cell viability,[1],superior activity compared to other nucleoside analogs
same,Concentrations that significantly reduced MM cell viability,[1],less than 250 nM
same,IC50,"[1]; read-out: IC50, cell viability, MM cells",200 to 400 nM
same,Apoptotic marker cleaved caspase-3,"RPMI-8226 cells; RPMI-8226, increasing concentrations",dose-dependent increase
same,Sensitivity of MM cells relative to other tumor types,[13]; MM cell lines and primary patient plasma cells vs other tumor types,3 to 10 times
same,IC50,"[13]; read-out: IC50, cell viability, 24 h, breast, colon, lung, hepatocellular, glioma and one of two pancreatic cancer cell lines",> 2000 nM
"NC(=O)c1cn([C@@H]2O[C@H](CO)[C@@H](O)[C@H]2O)c2ncnc(N)c12 [sangivamycin, reference compound]",Activity against PKC,PKC [10],known to inhibit PKC
same,Phorbol ester-induced PKC or ERK phosphorylation,PKC [6],significantly reduced phosphorylation of both kinases
same,Concentrations that significantly reduced MM cell viability,[1],less than 250 nM
same,"Safety in humans, phase I trial",[14],demonstrated the safety of this compound in humans
same,MM cell apoptosis (cleaved caspase-3 positive cells),"RPMI-8226 cells; RPMI-8226, 500 nM",60-80%
Nc1ccn([C@@H]2O[C@H](CO)[C@@H](O)C2(F)F)c(=O)n1 [gemcitabine],Effect on MM cell viability,[1],relatively insensitive
N/C(=N\O)c1cn(C2OC(CO)C(O)C2O)c2ncnc(N)c12 (stereo not drawn) [SLM5],Tumor growth delay relative to vehicle-treated controls,[2]; weekly i.p.,7 days
same,Toxicity by body condition scoring,[3]; single dose of 5 mg/kg,no overt toxicity
same,Concentrations that significantly reduced MM cell viability,[1],less than 250 nM
CC(C)[C@H](CO)Nc1nc(Nc2cccc(Cl)c2)c2ncn(C(C)C)c2n1 [purvalanol A],Effect on MM cell viability,[1],neither LiCl nor purvalanol A reduced MM cell viability; also recorded: relatively insensitive
